Experimental findings from ChEMBL document CHEMBL2401701, “Notable difference in anti-HIV activity of integrase inhibitors as a consequence of geometric and enantiomeric configurations” (Bioorg Med Chem Lett, 2013) are described below.

Data set [1] can be described thus: Cytotoxicity against human MAGI cells by MTS assay. The data set is classed as cell-based. In general terms: Tetrazolium dyes change colour on reduction, which living cells bring about.
The subject of data set [2] is Human immunodeficiency virus 1. Put plainly: Antiviral activity against Human immunodeficiency virus 1 NL4-3 infected in human MAGI cells after 6 days by beta-galactosidase reporter gene assay. It counts as functional, organism-based. Particulars: Human immunodeficiency virus 1, NL4-3, MAGI, 144 h. Put shortly:
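MAGI cells carrying an LTR-β-galactosidase reporter were infected with HIV-1 in the presence of compound. After 6 days post-infection, cells were lysed and β-galactosidase activity was read by chemiluminescence. Values are means of three determinations.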
On the technique in general: A reporter such as luciferase makes a cellular process visible.

Data set [3] in a line: Half life in human liver microsomes at 50 uM preincubated for 3 mins prior to NADPH addition measured after 60 mins by HPLC analysis. The data set is classed as ADME, Microsome. Put shortly:
(§1)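 Pooled mixed-gender human liver microsomes (0.5 mg/mL protein) were incubated with 2 mM NADPH, 0.5 U/mL G-6-P-DH, 5 mM MgCl₂ and 5 mM G-6-P in 100 mM potassium phosphate pH 7.4. After 3 min preincubation at 37 °C, NADPH was added to start the reaction, which ran 60 min. Samples taken at 0, 15, 30, 45 and 60 min were quenched with ice-cold acetonitrile, then run on reversed-phase C18 HPLC (phosphate pH 6.5/acetonitrile gradient) with UV at 360 nm. Data are mean ± SD of three.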
For orientation: Liver microsomes are vesicles of endoplasmic reticulum, rich in cytochrome P450 enzymes.

For data set [4], the target named is T1, CYP2D6 (Homo sapiens, UniProt P10635). Put plainly: Activity at CYP2D6 in human liver microsomes using dextromethorphan as substrate at 25 uM preincubated for 3 mins prior to NADPH addition by HPLC-UV analysis relative to control. It counts as ADME, Microsome. The note with it: probe dextromethorphan, read-out: Activity. In a few lines:
(§2)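 Pooled mixed-gender human liver microsomes in 100 mM potassium phosphate (pH 7.4) with 5 mM MgCl₂, probe substrate at its Km-based level, and test compound. Final volume 100 µL. Preincubated 3 min at 37 °C, then started with 2 mM NADPH (final). Metabolite was read by HPLC-UV: 6β-hydroxytestosterone at 254 nm, 4-hydroxytriazolam at 260 nm, dextrorphan at 278 nm. Activity is given as % of control (100%), mean ± SD of three.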

Data set [5] deals with T2, CYP3A4 (Homo sapiens, UniProt P08684). Put plainly: Activity at CYP3A4 in human liver microsomes using triazolam as substrate at 12.5 uM preincubated for 3 mins prior to NADPH addition by HPLC-UV analysis relative to control. The data set is classed as ADME, Microsome. Particulars: probe triazolam, read-out: Activity. Put shortly: as §2
The target in data set [6] is T2, CYP3A4. Put plainly: Activity at CYP3A4 in human liver microsomes using triazolam as substrate at 25 uM preincubated for 3 mins prior to NADPH addition by HPLC-UV analysis relative to control. It counts as ADME, Microsome. The note with it: probe triazolam, read-out: Activity. In a few lines:
as §2

For data set [7], the target named is T1, CYP2D6. Put plainly: Activity at CYP2D6 in human liver microsomes using dextromethorphan as substrate at 12.5 uM preincubated for 3 mins prior to NADPH addition by HPLC-UV analysis relative to control. It counts as ADME, Microsome. Particulars: probe dextromethorphan, read-out: Activity. Put shortly:
as §2

Data set [8] addresses T1, CYP2D6. The data set is described as follows: Activity at CYP2D6 in human liver microsomes using dextromethorphan as substrate at 50 uM preincubated for 3 mins prior to NADPH addition by HPLC-UV analysis relative to control. It counts as ADME, Microsome. Particulars: probe dextromethorphan, read-out: Activity. Put shortly:
as §2

For data set [9], the system named is Liver microsomes. The data set is described as follows: Metabolic stability in human liver microsomes assessed as retention time of parent compound at 50 uM by HPLC-UV analysis. It counts as ADME, Microsome. In a few lines:
as §1

In data set [10] the target is T2, CYP3A4. Put plainly: Activity at CYP3A4 in human liver microsomes using testosterone as substrate at 25 uM preincubated for 3 mins prior to NADPH addition by HPLC-UV analysis relative to control. Particulars: probe testosterone, read-out: Activity. It counts as ADME, Microsome. Put shortly:
as §2

For data set [11], the target named is T2, CYP3A4. Put plainly: Activity at CYP3A4 in human liver microsomes using testosterone as substrate at 12.5 uM preincubated for 3 mins prior to NADPH addition by HPLC-UV analysis relative to control. The data set is classed as ADME, Microsome. Particulars: probe testosterone, read-out: Activity. Put shortly: as §2
Data set [12] addresses T2, CYP3A4. Put plainly: Activity at CYP3A4 in human liver microsomes using triazolam as substrate at 50 uM preincubated for 3 mins prior to NADPH addition by HPLC-UV analysis relative to control. It counts as ADME, Microsome. The note with it: probe triazolam, read-out: Activity. In a few lines: as §2
The subject of data set [13] is Liver microsomes. Put plainly: Metabolic stability in human liver microsomes assessed as retention time of metabolite at 50 uM by HPLC-UV analysis. The data set is classed as ADME, Microsome. Put shortly:
as §1

In data set [14] the target is Human immunodeficiency virus type 1 integrase (Human immunodeficiency virus 1, UniProt Q7ZJM1). The data set is described as follows: (§3) Inhibition of HIV-1 integrase strand transfer activity after 1 hr by ELISA. Put shortly: (§4)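 DNA substrate (20 nM final), serially diluted compound, and recombinant HIV-1 integrase were combined in 20 mM HEPES pH 7.5, 10 mM MgCl₂, 5% PEG, 0.1 mg/mL BSA, 5 mM DTT. The mix was moved to streptavidin plates for 1 h at room temperature, then washed with NaOH/NaCl/EDTA and Tris-EDTA. Detection antibody was applied for 1 h at 37 °C, followed by TMB for 10 min and absorbance at 450 nm.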

Data set [15] deals with Human immunodeficiency virus type 1 integrase (Human immunodeficiency virus 1) (UniProt Q7ZJM1). The description is as §3. Put shortly: as §4

SMILES strings stand for the structures. pEC50, pIC50: −log10 of the molar value. The source made the active and inactive calls. The rule behind the calls is not given here.

T1 sequence (P10635 whole entry): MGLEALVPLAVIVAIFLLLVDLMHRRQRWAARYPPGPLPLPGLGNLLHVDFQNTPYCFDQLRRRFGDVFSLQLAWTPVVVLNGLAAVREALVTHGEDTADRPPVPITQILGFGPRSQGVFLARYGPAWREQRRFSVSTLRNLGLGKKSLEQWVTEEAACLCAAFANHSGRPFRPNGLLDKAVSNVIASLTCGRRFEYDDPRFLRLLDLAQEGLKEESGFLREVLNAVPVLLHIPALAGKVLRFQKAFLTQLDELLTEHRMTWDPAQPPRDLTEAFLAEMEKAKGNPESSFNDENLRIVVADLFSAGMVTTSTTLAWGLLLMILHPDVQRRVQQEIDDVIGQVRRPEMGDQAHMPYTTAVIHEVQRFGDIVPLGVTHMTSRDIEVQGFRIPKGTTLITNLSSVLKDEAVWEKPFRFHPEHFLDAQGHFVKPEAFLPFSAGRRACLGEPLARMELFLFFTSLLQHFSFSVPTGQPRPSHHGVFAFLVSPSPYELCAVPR
T2 sequence (P08684 whole entry): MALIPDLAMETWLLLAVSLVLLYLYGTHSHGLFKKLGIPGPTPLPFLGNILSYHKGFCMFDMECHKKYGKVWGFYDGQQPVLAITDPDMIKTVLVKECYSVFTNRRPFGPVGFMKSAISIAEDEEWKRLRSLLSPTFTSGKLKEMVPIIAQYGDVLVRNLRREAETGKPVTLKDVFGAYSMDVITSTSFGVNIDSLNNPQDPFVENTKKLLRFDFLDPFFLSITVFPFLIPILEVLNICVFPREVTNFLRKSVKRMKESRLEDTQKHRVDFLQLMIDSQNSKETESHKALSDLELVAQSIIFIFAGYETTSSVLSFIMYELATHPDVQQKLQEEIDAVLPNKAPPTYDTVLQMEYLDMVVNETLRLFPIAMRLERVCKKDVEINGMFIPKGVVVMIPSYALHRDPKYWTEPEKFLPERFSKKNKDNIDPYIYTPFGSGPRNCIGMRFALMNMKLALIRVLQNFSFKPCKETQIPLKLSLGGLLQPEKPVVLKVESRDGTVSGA
Human immunodeficiency virus type 1 integrase (Human immunodeficiency virus 1), sequence (Q7ZJM1 as listed by the source): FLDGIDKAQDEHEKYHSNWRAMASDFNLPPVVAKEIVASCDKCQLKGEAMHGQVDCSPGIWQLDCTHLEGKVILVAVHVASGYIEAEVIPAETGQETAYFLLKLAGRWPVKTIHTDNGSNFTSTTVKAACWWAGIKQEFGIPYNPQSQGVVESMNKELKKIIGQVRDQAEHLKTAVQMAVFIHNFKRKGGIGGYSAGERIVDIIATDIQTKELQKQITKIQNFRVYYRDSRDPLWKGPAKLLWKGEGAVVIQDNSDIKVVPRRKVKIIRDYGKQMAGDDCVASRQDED
Human immunodeficiency virus type 1 integrase, sequence (Q7ZJM1 whole entry): as the sequence (Q7ZJM1 as listed by the source) above

With `O=C(/C=C(\O)c1cc(Cc2ccc(F)cc2F)cn(Cc2ccccc2F)c1=O)C(=O)N[C@@H]1CCC[C@H]1O`, half-maximal cytotoxicity in data set [1] (CC50) was put at 137000 nM. In [2], the pEC50 – broadly, the EC50 on a negative log10 scale, so that one unit is a factor of ten – was 7.37 and the concentration for an effect of 90% (EC90) – broadly, the point of the concentration-response curve where the effect stands at 90% – came out at 871 nM.
Regarding `O=C(/C=C(\O)c1cc(Cc2ccc(F)cc2F)cn(Cc2ccccc2F)c1=O)C(=O)N[C@H]1CCC[C@@H]1O`, in [3], the half-life (usually the time in which the quantity being followed falls by half) at 50 µM was 2 h. Moreover, the activity at 25 µM on CYP2D6 [4] worked out at 87%; at CYP3A4 [6] it was 98%; at CYP3A4 [10] it was 97%. The activity at 12.5 µM on CYP3A4 [5] was 124%; on CYP2D6 [7], 86%; at CYP3A4 [11], 109%. The CC50 (commonly the concentration giving 50% cytotoxicity) in [1] turned out to be 40400 nM. The activity at 50 µM on CYP2D6 [8] was 87%; at CYP3A4 [12], 100%. Moreover, the Retention_time in the data set with Liver microsomes [9] worked out at 10.48 min; with Liver microsomes [13], 9.1 min. The pEC50 in data set [2] was 7.60. In addition, the EC90 in [2] was 415 nM.
`O=C(/C=C(\O)c1cc(Cc2ccc(F)cc2F)cn(Cc2ccccc2F)c1=O)C(=O)N[C@@H]1CCC[C@H]1O` (racemic): in data set [14], the pIC50 (as a rule, the IC50 on a negative log10 scale, so that one unit is a factor of ten) is 7.32.
As for `O=C(/C=C(\O)c1cc(Cc2ccc(F)cc2F)cn(Cc2ccccc2F)c1=O)C(=O)N[C@@H]1CCC[C@@H]1O` (racemic), the inhibition result in data set [15] was “inactive”.
